Each block holds one molecule with its values, some of them ahead of it.
Assays:
[1] = target: T1, full length TbrPDEB1 (Trypanosoma brucei, UniProt Q8WQX9); assay: Phosphodiesterase activity assay; format: biochemical; conditions: for Selectivity, hPDE4B1 (Ki)/TbrPDEB1 (Ki): ratio of Ki values
T1 sequence (Q8WQX9 1-930): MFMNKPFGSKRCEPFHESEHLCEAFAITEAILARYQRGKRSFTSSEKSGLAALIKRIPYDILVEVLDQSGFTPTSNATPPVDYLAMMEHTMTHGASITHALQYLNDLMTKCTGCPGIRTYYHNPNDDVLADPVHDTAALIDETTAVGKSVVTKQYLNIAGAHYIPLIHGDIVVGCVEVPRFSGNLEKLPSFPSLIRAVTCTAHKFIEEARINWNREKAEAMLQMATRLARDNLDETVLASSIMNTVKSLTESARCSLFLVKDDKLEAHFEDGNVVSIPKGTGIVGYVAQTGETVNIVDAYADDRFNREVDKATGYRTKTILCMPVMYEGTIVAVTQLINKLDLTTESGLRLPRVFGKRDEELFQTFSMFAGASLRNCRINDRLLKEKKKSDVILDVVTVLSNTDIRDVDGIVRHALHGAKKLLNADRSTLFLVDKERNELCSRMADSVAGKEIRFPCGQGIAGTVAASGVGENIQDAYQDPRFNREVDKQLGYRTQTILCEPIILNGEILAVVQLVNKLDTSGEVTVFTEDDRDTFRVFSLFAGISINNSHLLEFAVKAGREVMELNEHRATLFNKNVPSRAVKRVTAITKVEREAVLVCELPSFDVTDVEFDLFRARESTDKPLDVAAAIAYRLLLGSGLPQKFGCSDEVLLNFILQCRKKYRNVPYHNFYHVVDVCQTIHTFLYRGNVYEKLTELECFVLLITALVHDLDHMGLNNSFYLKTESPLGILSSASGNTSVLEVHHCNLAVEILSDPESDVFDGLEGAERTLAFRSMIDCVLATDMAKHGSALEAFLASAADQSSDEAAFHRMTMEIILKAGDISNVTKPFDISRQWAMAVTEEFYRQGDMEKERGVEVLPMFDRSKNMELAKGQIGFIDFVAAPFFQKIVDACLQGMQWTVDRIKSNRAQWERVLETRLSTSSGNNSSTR

[2] = target: T1, full length TbrPDEB1; conditions: established hPDE4 inhibitors; cited from earlier work
[3] = system: T. brucei; conditions: cited from earlier work
[4] = system: T. brucei cellular PDE activity; conditions: cited from earlier work
[5] = system: hPDE4 subtypes; conditions: read-out: hPDE4 subtypes IC50; cited from earlier work
[6] = target: T2, full length recombinant hPDE4B1 (Homo sapiens, UniProt Q07343); conditions: read-out: hPDE4B1 IC50; cited from earlier work
[7] = system: intracellular cAMP levels in T. brucei; assay: Intracellular cAMP measurements in bloodstream form trypanosomes; format: cell-based, T. brucei Lister 427; conditions: 5 h
How it was run: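 Log-phase bloodstream forms, HMI-9 with 10% heat-inactivated FBS, 37 °C, 5% CO2, set at 2 × 10^6 cells/mL. Dosed 5 h with test compound at 0.1, 0.33, 1, 3.3 or 10 μM (final), 0.3 μM PDE inhibitor positive control, 0.025 μM pentamidine, or no drug. 5 × 10^6 cells pelleted and lysed in 0.1 M HCl on ice 20 min; cAMP assayed in extracts in duplicate. Mean of four determinations ± SEM, Student's t-test, P < 0.05.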

[8] = target: T2, full length recombinant hPDE4B1; assay: Phosphodiesterase activity assay; format: biochemical
[9] = system: T. brucei bloodstream forms; assay: Microscopy and DAPI staining; format: cell-based; conditions: 10 μM
How it was run: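 Lister 427 bloodstream forms in HMI-9 with 10% heat-inactivated FBS, 37 °C, 5% CO2, seeded at 2 × 10^5 cells/mL with 10 μM test compound. Sampled at 0, 6, 12 and 24 h, pelleted at 4 °C, washed in PBS pH 7.4 and spread on slides. DAPI-stained; brightfield and fluorescence imaging scored nuclear and kinetoplast division, cytokinesis and morphology.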

T2 sequence (Q07343 whole entry): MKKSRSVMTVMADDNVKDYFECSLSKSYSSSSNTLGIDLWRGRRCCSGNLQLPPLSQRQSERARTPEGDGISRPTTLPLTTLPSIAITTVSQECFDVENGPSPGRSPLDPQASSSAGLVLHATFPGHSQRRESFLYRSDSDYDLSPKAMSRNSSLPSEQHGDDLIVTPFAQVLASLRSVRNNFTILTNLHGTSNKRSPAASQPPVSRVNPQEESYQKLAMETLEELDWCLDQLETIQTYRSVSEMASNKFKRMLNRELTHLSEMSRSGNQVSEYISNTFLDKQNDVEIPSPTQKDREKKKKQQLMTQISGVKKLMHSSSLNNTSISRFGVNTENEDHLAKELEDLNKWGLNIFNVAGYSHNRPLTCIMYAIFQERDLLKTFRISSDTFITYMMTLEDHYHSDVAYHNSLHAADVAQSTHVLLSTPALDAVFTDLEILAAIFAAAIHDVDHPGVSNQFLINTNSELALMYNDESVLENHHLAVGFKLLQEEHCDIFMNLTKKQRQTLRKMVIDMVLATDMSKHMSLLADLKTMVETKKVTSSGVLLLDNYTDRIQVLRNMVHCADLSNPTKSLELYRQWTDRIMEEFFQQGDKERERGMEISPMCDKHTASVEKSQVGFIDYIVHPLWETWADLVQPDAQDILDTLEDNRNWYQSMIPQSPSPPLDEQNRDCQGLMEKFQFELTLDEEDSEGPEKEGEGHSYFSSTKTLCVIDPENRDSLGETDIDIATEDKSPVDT

Structure (SMILES): COc1ccc(C2=NN(C3CCCCCC3)C(=O)[C@H]3CC=CC[C@@H]23)cc1-c1ccc(C(=O)NCC(N)=O)cc1 [8a, N-(2-Amino-2-oxoethyl)-5′-((4aS,8aR)-3-cycloheptyl-4-oxo-3,4,4a,5,8,8a-hexahydrophthalazin-1-yl)-2′-methoxy-[1,1′-biphenyl]-4-carboxamide]
fold less potent against TbrPDEB1 than optical isomer 8b ([1]; 8a versus 8b): 100 fold

Structure (SMILES): CCOC(=O)c1cnc2c(cnn2CC)c1NN=C(C)C [etazolate]
inhibition of the enzyme TbrPDEB1 [2]: do not inhibit | killing of the parasite [3]: do not kill the parasite | inhibition of T. brucei cellular PDE activity [4]: do not inhibit

Structure (SMILES): COc1ccc(C2=NN(C3CCCCCC3)C(=O)[C@@H]3CC=CC[C@H]23)cc1OCCCCOc1ccc(-c2nnn[nH]2)cc1 [compound 1]
IC50 [5]: < 1 nM | IC50 [6]: 0.6 nM | effect on intracellular cAMP level ([7]; positive control 0.3 μM, compared with 10 μM of 8): equally effective

Structure (SMILES): COc1ccc(C2CNC(=O)C2)cc1OC1CCCC1 (stereo not drawn) [rolipram]
inhibition of the enzyme TbrPDEB1 [2]: do not inhibit | killing of the parasite [3]: do not kill the parasite | inhibition of T. brucei cellular PDE activity [4]: do not inhibit

Structure (SMILES): N=C(N)c1ccc(OCCCCCOc2ccc(C(=N)N)cc2)cc1 [pentamidine, reference compound]
effect on intracellular cAMP level ([7]; negative control, 0.025 μM, versus untreated parasites): not statistically different from untreated parasites

Continued, in another order:

Ki [1]: 200 nM | Selectivity, hPDE4B1 (Ki)/TbrPDEB1 (Ki) [1]: 15 | Ki [8]: 3160 nM
Structure (SMILES): COc1ccc(C2=NN(C(C)C)C(=O)C3CC=CCC23)cc1-c1ccc(C(=O)N2CC[C@@H](O)C2)cc1 (mixture of isomers) [compound 22, cis-4-(4′-((R)-3-Hydroxypyrrolidine-1-carbonyl)-6-methoxy-[1,1′-biphenyl]-3-yl)-2-isopropyl-4a,5,8,8a-tetrahydrophthalazin-1(2H)-one]

selectivity for TbrPDEB1 over hPDE4B1 [1]: more than 10 fold
Structure (SMILES): COc1ccc(C2=NN(C3CCCCCC3)C(=O)C3CC=CCC23)cc1-c1ccc(C(=O)N2CCC[C@@H]2C(N)=O)cc1 (mixture of isomers) [compound 23, (R)-1-(5′-(cis-3-Cycloheptyl-4-oxo-3,4,4a,5,8,8a-hexahydrophthalazin-1-yl)-2′-methoxy-[1,1′-biphenyl]-4-carbonyl)pyrrolidine-2-carboxamide]

Selectivity, hPDE4B1 (Ki)/TbrPDEB1 (Ki) [1]: 9
Structure (SMILES): COc1ccc(C2=NN(C3CCCCCC3)C(=O)C3CC=CCC23)cc1-c1ccc(C(=O)N2CC[C@@H](O)C2)cc1 (mixture of isomers) [compound 21, cis-2-Cycloheptyl-4-(4′-((R)-3-hydroxy-pyrrolidine-1-carbonyl)-6-methoxy-[1,1′-biphenyl]-3-yl)-4a,5,8,8a-tetrahydrophthalazin-1(2H)-one]

selectivity for TbrPDEB1 over hPDE4B1 [1]: more than 10 fold | Selectivity, hPDE4B1 (Ki)/TbrPDEB1 (Ki) [1]: 18 | Ki [8]: 10000 nM
Structure (SMILES): COc1ccc(C2=NN(C(C)C)C(=O)C3CC=CCC23)cc1-c1ccc(C(=O)N2CCC[C@@H]2C(N)=O)cc1 (mixture of isomers) [compound 24, (R)-1-(5′-(cis-3-Isopropyl-4-oxo-3,4,4a,5,8,8a-hexahydrophthalazin-1-yl)-2′-methoxy-[1,1′-biphenyl]-4-carbonyl)pyrrolidine-2-carboxamide]

selectivity for TbrPDEB1 over hPDE4B1 [1]: ~8 fold
Structure (SMILES): COc1ccc(C2=NN(C3CCCCCC3)C(=O)[C@@H]3CC=CC[C@H]23)cc1-c1ccc(C(=O)NCC(=O)NCCO)cc1 (relative stereo) [compound 16, 5′-(cis-3-Cycloheptyl-4-oxo-3,4,4a,5,8,8a-hexahydrophthalazin-1-yl)-N-(2-((2-hydroxyethyl)amino)-2-oxoethyl)-2′-methoxy-[1,1′-biphenyl]-4-carboxamide]

Ki [1]: 100 nM | Ki [8]: 1000 nM
Structure (SMILES): COc1ccc(C2=NN(C3CCCCCC3)C(=O)[C@@H]3CC=CC[C@H]23)cc1-c1ccc(C(=O)NCC(N)=O)cc1 (relative stereo) [compound 8, N-(2-Amino-2-oxoethyl)-5′-(cis-3-cycloheptyl-4-oxo-3,4,4a,5,8,8a-hexahydrophthalazin-1-yl)-2′-methoxy-[1,1′-biphenyl]-4-carboxamide]
cellular phenotype by fluorescence microscopy ([9]; 6 h): defect in cytokinesis | cellular phenotype by fluorescence microscopy ([9]; 12 h): rounded cells with multiple flagella, some of them detached, and at least 4 nuclei | cellular phenotype by fluorescence microscopy ([9]; 24 h): only a few live cells could be detected, all of which were severely misshapen | effect on intracellular cAMP level ([7]; 100 nM, P < 0.05): small but significant effect | effect on intracellular cAMP level ([7]; 10 μM, P < 0.001): strong increase of cAMP level

Reference: article PMC5949723 (Journal of Medicinal Chemistry, 2018)
